Experimental data taken from ChEMBL document CHEMBL1629621, “Evaluation of strategies for improving proteolytic resistance of antimicrobial peptides by using variants of EFK17, an internal segment of LL-37” (Antimicrob Agents Chemother, 2009).
In brackets after ≈: the same amount, converted by molar mass. Activity calls are given as the source filed them. The calls are words filed in the database; no cut-off is given here. Where a SMILES comes first, the peptide text is derived from it.

Assays:
[1] = Toxicity in human erythrocytes at 60 uM by hemolysis assay in presence of serum; assay type: cell-based; settings: erythrocyte
Staphylococcus aureus [2] = experiment: Antimicrobial activity against Staphylococcus aureus FDA 486 after 21 hrs by broth microdilution method; assay type: functional; settings: FDA 486, 21 h
Summary of the method: (§1)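 Microtiter broth dilution at 37°C for 21 h in DEAE-refined LB medium prepared in 10 mM Tris, pH 7.4. Bacteria were grown overnight in 3% trypticase soy broth, rinsed in Tris and used at about 10^6 CFU/ml. Final peptide was 0.6–80 µM in twofold steps. Growth was read visually as pellet and at OD540. MIC is >95% inhibition with no visible pellet. Two separate experiments.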

Staphylococcus aureus [3] = experiment: Antimicrobial activity against Staphylococcus aureus 2844 after 21 hrs by broth microdilution method; assay type: functional; settings: Staphylococcus aureus, 2844, 21 h; summary of the method: as §1
Staphylococcus aureus [4] = experiment: Antimicrobial activity against Staphylococcus aureus 29213 after 21 hrs by broth microdilution method; assay type: functional; settings: Staphylococcus aureus, 29213, 21 h; summary of the method: as §1
Pseudomonas aeruginosa [5] = experiment: Antimicrobial activity against Pseudomonas aeruginosa ATCC 27853 after 21 hrs by broth microdilution method; assay type: functional; settings: ATCC 27853, 21 h; summary of the method: as §1
Pseudomonas aeruginosa [6] = experiment: Antimicrobial activity against Pseudomonas aeruginosa 15159 after 21 hrs by broth microdilution method; assay type: functional; settings: Pseudomonas aeruginosa, 15159, 21 h; summary of the method: as §1
Lipid bilayer [7] = experiment: Binding affinity to DOPC-cholesterol liposome at 10 to 1000 uM after 45 mins by ellipsometry
Summary of the method: (§2)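 Ellipsometry on DOPC-cholesterol bilayers deposited from DDM micelles onto silica. Peptide was added cumulatively in 10 mM Tris, pH 7.4, with 5 mM glucose at 37°C; […] adds 150 mM NaCl. Each step was followed 45 min to saturation. Adsorbed amount was calculated from refractive index and thickness, with dn/dc 0.154 cm3/g. Duplicates.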

Lipid bilayer [8] = experiment: Binding affinity to DOPC-cholesterol liposome at 10 to 1000 uM after 45 mins by ellipsometry in presence of NaCl; summary of the method: as §2
[9] = Stability of the compound at 136 uM after 4 hrs in presence of human neutrophil elastase; assay type: ADME
Summary of the method: (§3)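 Peptide at 136 µM was incubated with protease (peptide:enzyme 300:1) for 4 h at 37°C in 10 mM Tris, pH 7.4. The reaction was stopped by boiling in Laemmli buffer, then run on Tris-Tricine 16.5% SDS-PAGE and Coomassie stained. Band densitometry gave the undegraded fraction, normalized to peptide incubated without enzyme. Two separate experiments.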

[10] = Stability of the compound at 136 uM after 4 hrs in presence of Pseudomonas aeruginosa elastase; assay type: ADME; summary of the method: as §3
[11] = Stability of the compound at 136 uM after 4 hrs in presence of aureolysin; assay type: ADME; summary of the method: as §3
[12] = Stability of the compound at 136 uM after 4 hrs in presence of […] V8 protease; assay type: ADME; summary of the method: as §3
Lipid bilayer [13] = experiment: Induction of DOPC-cholesterol liposome leakage in cell-free system at 0.1 to 1 uM after 45 mins; assay type: functional
Summary of the method: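 Carboxyfluorescein-loaded (100 mM, self-quenching) DOPC-cholesterol 3:2 unilamellar liposomes, about 110 nm, at 10 µM lipid in Tris buffer at 37°C with stirring. Peptide was added at a single concentration per experiment, between 0.01 and 1 µM. After a 10 min baseline, fluorescence increase was followed for 45 min and the limiting leakage level taken.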

[14] = Toxicity in human erythrocytes at 6 to 60 uM by hemolysis assay; assay type: cell-based; settings: erythrocyte
Summary of the method: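 EDTA-treated human erythrocytes were washed and used as a 5% suspension in PBS, pH 7.4. Cells were rotated end-over-end with peptide for 1 h at 37°C, then centrifuged. Hemoglobin was read at 540 nm relative to 2% Triton X-100, with spontaneous leakage as background. Triplicate.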

HaCaT [15] = experiment: Cytotoxicity against human HaCaT assessed as LDH release at 6 to 60 uM; assay type: cell-based
Summary of the method: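 HaCaT keratinocytes were seeded at 3,000 cells/well and grown to confluence in serum-free keratinocyte medium with BPE-rEGF. They were exposed overnight to 6 or 60 µM peptide in that medium. LDH release was measured against a 1% Triton X-100 control, with spontaneous release as background. Triplicate.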

HaCaT [16] = experiment: Cytotoxicity against human HaCaT assessed at 6 to 60 uM by MTT assay; assay type: cell-based
Summary of the method: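 HaCaT keratinocytes were seeded at 3,000 cells/well, grown to confluence in SFM-BPE-rEGF, and given 6 or 60 µM peptide overnight. MTT was then added for 1 h at 37°C and formazan dissolved in DMSO. Absorbance was read at 550 nm relative to untreated cells, with the 1% Triton X-100 signal as background. Triplicate.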

Row | MIC (Staphylococcus aureus [2]) [µM] | MIC (Staphylococcus aureus [3]) [µM] | MIC (Staphylococcus aureus [4]) [µM] | MIC (Pseudomonas aeruginosa [5]) [µM] | MIC (Pseudomonas aeruginosa [6]) [µM] | Activity (Lipid bilayer [7]) | Activity (Lipid bilayer [8]) | Stability [9] | Stability [10] | Stability [11] | Stability [12] | Compound | Activity [1] | Activity (Lipid bilayer [13]) | Activity [14] | Activity (HaCaT [15]) | Activity (HaCaT [16])
1 | 40 (≈ 87 µg/mL) | 20 (≈ 43.5 µg/mL) | 80 (≈ 174 µg/mL) | 80 (≈ 174 µg/mL) | 80 (≈ 174 µg/mL) | Active | inactive | Unstable | Unstable | Unstable | Stable | CC[C@H](C)[C@H](NC(=O)[C@H](CCCNC(=N)N)NC(=O)[C@H](CCC(N)=O)NC(=O)[C@@H](NC(=O)[C@@H](NC(=O)[C@H](CCCNC(=N)N)NC(=O)[C@H](CCCCN)NC(=O)[C@H](Cc1ccccc1)NC(=O)[C@@H](N)CCC(=O)O)[C@@H](C)CC)C(C)C)C(=O)N[C@@H](CCCCN)C(=O)N[C@@H](CC(=O)O)C(=O)N[C@@H](Cc1ccccc1)C(=O)N[C@@H](CC(C)C)C(=O)N[C@@H](CCCNC(=N)N)C(=O)N[C@@H](CC(N)=O)C(=O)N[C@@H](CC(C)C)C(=O)N[C@H](C(=O)O)C(C)C | Non-toxic | Active |  |  | 
2 | 5 (≈ 12 µg/mL) | 5 (≈ 12 µg/mL) | 10 (≈ 24 µg/mL) | 10 (≈ 24 µg/mL) | 20 (≈ 48 µg/mL) | Active | inactive | Stable | Unstable | Stable | Stable | CC(C)C[C@H](NC(=O)[C@H](Cc1c[nH]c2ccccc12)NC(=O)[C@H](CC(=O)O)NC(=O)[C@H](CCCCN)NC(=O)[C@H](Cc1c[nH]c2ccccc12)NC(=O)[C@H](CCCNC(=N)N)NC(=O)[C@H](CCC(N)=O)NC(=O)[C@@H](NC(=O)[C@H](Cc1c[nH]c2ccccc12)NC(=O)[C@H](CCCNC(=N)N)NC(=O)[C@H](CCCCN)NC(=O)[C@H](Cc1c[nH]c2ccccc12)NC(=O)[C@@H](N)CCC(=O)O)C(C)C)C(=O)N[C@@H](CCCNC(=N)N)C(=O)N[C@@H](CC(N)=O)C(=O)N[C@@H](CC(C)C)C(=O)N[C@H](C(=O)O)C(C)C (H-EWKRWVQRWKDWLRNLV-OH) |  | Active | Toxic | Toxic | Toxic
